Test results as given in article PMC4263960 (Pediatric blood & cancer, 2013).

Tests used:
KT-10 Wilms xenograft = test: PPTP in vivo xenograft testing, KT-10; parameters: species or system mice
[1] = cited from earlier work
Rh18 cell line = test: DIMSCAN in vitro cytotoxicity testing, Rh18; type: cell-based
Procedure, shortened: (§1)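 Test compound incubated with cells of a 24-line pediatric cancer panel for 96 h at 0.1 nM to 1 μM, then assessed by DIMSCAN. Relative IC50 (rIC50) derived per line. Panel comparison value is the panel rIC50 divided by the rIC50 of each cell line.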

KT-13 Wilms xenograft = test: PPTP in vivo xenograft testing, KT-13; parameters: species or system mice
CHLA-90 cell line = test: DIMSCAN in vitro cytotoxicity testing, CHLA-90; type: cell-based
Procedure, shortened: as §1

[2] = test system: OS-1 osteosarcoma xenograft; test: PPTP in vivo xenograft testing, OS-1; parameters: species or system mice
CHLA-136 cell line = test: DIMSCAN in vitro cytotoxicity testing, CHLA-136; type: cell-based
Procedure, shortened: as §1

Rh41 cell line = test: DIMSCAN in vitro cytotoxicity testing, Rh41; type: cell-based
Procedure, shortened: as §1

CHLA-266 cell line = test: DIMSCAN in vitro cytotoxicity testing, CHLA-266; type: cell-based
Procedure, shortened: as §1

[3] = test system: NB-SD neuroblastoma xenograft; test: PPTP in vivo xenograft testing, NB-SD; parameters: species or system mice
MOLT-4 cell line = test: DIMSCAN in vitro cytotoxicity testing, MOLT-4; type: cell-based
Procedure, shortened: as §1

[4] = test system: OS-31 osteosarcoma xenograft; test: PPTP in vivo xenograft testing, OS-31; parameters: species or system mice
TC-71 cell line = test: DIMSCAN in vitro cytotoxicity testing, TC-71; type: cell-based
Procedure, shortened: as §1

[5] = 1 mg/kg IP Q4Dx3 repeated at Day 21

For `C=C1C[C@@H]2CC[C@@]34C[C@H]5O[C@H]6[C@@H](O3)[C@H]3O[C@H](CC[C@@H]3O[C@H]6[C@H]5O4)CC(=O)C[C@@H]3[C@@H](OC)[C@@H](C[C@H](O)CN)O[C@H]3C[C@H]3O[C@@H](CC[C@@H]1O2)C[C@@H](C)C3=C` [Eribulin], the T/C volume activity (KT-10 Wilms xenograft; 1 mg/kg IP) was “High (High activity = T/C ≤0.15)”, the “EFS T/C” value (KT-10 Wilms xenograft; [5]) was over 3.7 and the “Median final RTV (CD45%)” value (KT-10 Wilms xenograft; [5]) was 0.0. For the same compound, the “Tumor volume T/C” value (KT-10 Wilms xenograft; 1 mg/kg IP, Day 21 or earlier) was 0.01, the “systemic exposure (AUC)” value ([1]; humans, 1.4 mg/m^2 dose) was “approximately 790 ng hour/ml” and the serum half-life ([1]; patients) was 37.8 h. The IC50 (Rh18 cell line; Homo sapiens, Rh18, 96 h, read-out: rIC50) was 0.83 nM, the “Panel rIC50/Line rIC50” value (Rh18 cell line; Rh18) was 0.33 and the Relative in/out% (Rh18 cell line; Rh18) was −53%. For the same compound, the “Ymin % (observed)” value (Rh18 cell line; Rh18) was 20.92%, the EFS activity (KT-13 Wilms xenograft; 1 mg/kg IP) was “Int (Intermediate activity = criteria (a) and (b) above, but not having a net reduction in median tumor volume for treated animals at the end of the study)” and the Response activity (KT-13 Wilms xenograft; 1 mg/kg IP) was “High (A high level of activity is indicated by a score of 6 or more)”. The T/C volume activity (KT-13 Wilms xenograft; 1 mg/kg IP) was “High (High activity = T/C ≤0.15)”, the “EFS T/C” value (KT-13 Wilms xenograft; [5]) was over 3.3 and the “Median final RTV (CD45%)” value (KT-13 Wilms xenograft; [5]) was 1.1. The “Tumor volume T/C” value (KT-13 Wilms xenograft; 1 mg/kg IP, Day 21 or earlier) was 0.15, the IC50 (CHLA-90 cell line; 96 h, read-out: rIC50) was 1.77 nM and the “Panel rIC50/Line rIC50” value (CHLA-90 cell line; CHLA-90) was 0.15. The Relative in/out% (CHLA-90 cell line; CHLA-90) was −67%, the “Ymin % (observed)” value (CHLA-90 cell line; CHLA-90) was 9.26% and the Response activity ([2]; 1 mg/kg IP) was “High (A high level of activity is indicated by a score of 6 or more)”. For the same compound, the T/C volume activity ([2]; 1 mg/kg IP) was “Low (Low activity = T/C >0.45)”, the “EFS T/C” value [2, 5] was over 1.5 and the “Median final RTV (CD45%)” value [2, 5] was 0.4. For the same compound, the “Tumor volume T/C” value ([2]; 1 mg/kg IP, Day 21 or earlier) was 0.64, the IC50 (CHLA-136 cell line; 96 h, read-out: rIC50) was 2.37 nM and the “Panel rIC50/Line rIC50” value (CHLA-136 cell line; CHLA-136) was 0.11. The Relative in/out% (CHLA-136 cell line; CHLA-136) was −65%, the “Ymin % (observed)” value (CHLA-136 cell line; CHLA-136) was 9.96% and the IC50 (Rh41 cell line; Homo sapiens, Rh41, 96 h, read-out: rIC50) was 0.14 nM. For the same compound, the “Panel rIC50/Line rIC50” value (Rh41 cell line; Rh41) was 2.00, the Relative in/out% (Rh41 cell line; Rh41) was −70% and the “Ymin % (observed)” value (Rh41 cell line; Rh41) was 6.63%. For the same compound, the “Panel rIC50/Line rIC50” value (CHLA-266 cell line; CHLA-266) was 0.71, the Relative in/out% (CHLA-266 cell line; CHLA-266) was −79% and the “Ymin % (observed)” value (CHLA-266 cell line; CHLA-266) was 5.54%. The IC50 (CHLA-266 cell line; Homo sapiens, CHLA-266, 96 h, read-out: rIC50) was 0.38 nM, the EFS activity ([3]; 1 mg/kg IP) was “Int (Intermediate activity = criteria (a) and (b) above, but not having a net reduction in median tumor volume for treated animals at the end of the study)” and the Response activity ([3]; 1 mg/kg IP) was “Int (intermediate activity by a score of ≥2 but <6)”. The T/C volume activity ([3]; 1 mg/kg IP) was “Low (Low activity = T/C >0.45)”, the “EFS T/C” value [3, 5] was 2.4 and the “Median final RTV (CD45%)” value [3, 5] was over 4. For the same compound, the Time to event [3, 5] was 17.5, the “Tumor volume T/C” value ([3]; 1 mg/kg IP, Day 21 or earlier) was 0.53 and the IC50 (MOLT-4 cell line; Homo sapiens, MOLT-4, 96 h, read-out: rIC50) was under 0.1 nM. The “Panel rIC50/Line rIC50” value (MOLT-4 cell line; MOLT-4) was over 2.74, the Relative in/out% (MOLT-4 cell line; MOLT-4) was −99% and the “Ymin % (observed)” value (MOLT-4 cell line; MOLT-4) was 0.05%. For the same compound, the EFS activity ([4]; 1 mg/kg IP) was “Int (Intermediate activity = criteria (a) and (b) above, but not having a net reduction in median tumor volume for treated animals at the end of the study)”, the Response activity ([4]; 1 mg/kg IP) was “Int (intermediate activity by a score of ≥2 but <6)” and the T/C volume activity ([4]; 1 mg/kg IP) was “Int (Intermediate activity = T/C ≤0.45 but >0.15)”. The “EFS T/C” value [4, 5] was over 2.6, the “Median final RTV (CD45%)” value [4, 5] was 1.8 and the “Tumor volume T/C” value ([4]; 1 mg/kg IP, Day 21 or earlier) was 0.27. For the same compound, the “Panel rIC50/Line rIC50” value (TC-71 cell line; TC-71) was 2.45, the Relative in/out% (TC-71 cell line; TC-71) was −99% and the “Ymin % (observed)” value (TC-71 cell line; TC-71) was 0.01%. It also gave an IC50 (TC-71 cell line; TC-71, 96 h, read-out: rIC50) of 0.11 nM.
